This note sets out measurements from ChEMBL document CHEMBL4513216, “Probing the Open Global Health Chemical Diversity Library for Multistage-Active Starting Points for Next-Generation Antimalarials” (ACS Infect Dis, 2020).

This data set can be described thus: Toxicity liver stage against HepG2, at 10uM. The settings on record: human, HepG2-A16-CD81EGFP cells; read-out: INHIBITION
It counts as cell-based. Further details: test concentration 10 uM, cell line HepG2-A16-CD81EGFP. A digest of the protocol: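 Uninfected HepG2-A16-CD81EGFP cells, 3 × 10^3 per well, 1536-well, plated on prespotted compound at 10 μM final, parasite-free screening media added to match infected plates; puromycin 10 μM positive, DMSO 0.5% negative; run in parallel with 48 h PbLuc assay at 37 °C, 5% CO2; viability by CellTiter-Glo luminescence, normalized to controls.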
In the case of `O=c1ncn(-c2ccccc2F)c2ncccc12`, the cytotoxicity at 10 µM was -2.26%. Then `CCCN(CCC)C1(Cc2cc(-c3cccc(O)c3)on2)COC1`, with -1.19%. Take `O=C(Cc1ccccc1)NC[C@H]1Cn2ccnc2CO1`: the cytotoxicity at 10 µM is 0.148%.

Consider `CC(C)CCc1n[nH]c(C(=O)O)c1Cl`, for which the cytotoxicity at 10 µM was -5.47%. With `CC(C)NC(=O)CNC(=O)N1CCc2c([nH]c3ccc(Cl)cc23)C1`, the cytotoxicity at 10 µM stood at 7.15%.

Take `COCCN1C[C@@H]2CN(S(=O)(=O)c3cccs3)C[C@@H]2C1=O`: the cytotoxicity at 10 µM came out at 0.258%.

Turning to `Cc1cccc(CN2C[C@@H]3OCCN(C)[C@@H]3C2)n1`, the cytotoxicity at 10 µM came to 1.73%. Consider `COCc1ncn2c1CN(C(=O)Nc1ccccc1)CC2`, for which the cytotoxicity at 10 µM turned out to be 0.763%.

`Cn1cccc1CN1CCc2ncnc(-c3cccnc3)c2CC1`: the cytotoxicity at 10 µM was 9.03%.

As for `COCCO[C@H]1CCN(C(=O)c2ccco2)[C@H]1Cc1cnn(C)c1`, the cytotoxicity at 10 µM was 2.4%. In the case of `O=C(c1ccccc1)N1CC[C@H]2C[C@@H](c3nccs3)O[C@@H]2C1`, the cytotoxicity at 10 µM is -5.44%. In the case of `Cc1cccc(CSc2ncc(Br)c(C(=O)O)n2)c1`, the cytotoxicity at 10 µM was -9.41%.

`Cc1ccc(-c2cc(C(=O)O)sn2)cc1`: the cytotoxicity at 10 µM is 2.2%. Regarding `CCCc1nnsc1C(=O)NCC1CCN(S(C)(=O)=O)CC1`, the cytotoxicity at 10 µM is -19.7%. `Cn1c(SCC(N)=O)nnc1-c1csc2c1CCCC2`: the cytotoxicity at 10 µM came out at 36.2%.

Take `Cc1cnc(CCNC(=O)C2CCN(S(=O)(=O)c3ccc(F)cc3)C2)s1` (stereo not drawn): the cytotoxicity at 10 µM came to 2.56%. For `CNc1nccnc1C1CN(C(=O)c2cc[nH]n2)CCO1` (stereo not drawn), the cytotoxicity at 10 µM was -12.3%. With `COCCNC(=O)c1cc(C)nc(C2CCN(C)CC2)n1` the figure was -2.48%; with `CCC(=O)N1CCC(c2nc3c(c(NC)n2)CN(C)CC3)C1` (stereo not drawn), -3.74%. With `O=C(CC1CCCC1)N1CCOC(c2nc(-c3ncccn3)no2)C1` (stereo not drawn) the figure was -13.2%. For `CNC(=O)Nc1cnc2cc(Cl)ccc2c1O`, the cytotoxicity at 10 µM was -30%. As to `Cc1nccn1-c1cncc(C2CCCN2Cc2cccnc2)n1` (stereo not drawn), the cytotoxicity at 10 µM is -20.4%. As to `O=C(CSc1nnc(N2CCCC2)s1)NC(=O)Nc1ccccc1`, the cytotoxicity at 10 µM amounted to 3.59%. Turning to `CCOC(C)c1nc(COc2nc(C)no2)cs1` (stereo not drawn), the cytotoxicity at 10 µM was -1.64%. With `COc1ccccc1C1(CNc2cn[nH]c(=O)c2Cl)CC1` the figure was 54.8%.

For the compound `CN1CCN(C2CCN(Cc3cn4ccccc4n3)CC2)C1=O`, the cytotoxicity at 10 µM was determined as 19.1%. Then `Cc1cccc(N2CCC(NC(C)c3cccs3)CC2)n1` (stereo not drawn), with -17.2%; and `Cc1[nH]ncc1CCCNC(=O)N1CCN2CCCCC2C1` (stereo not drawn), with 5.8%; and `Cc1ccc(C)c(Oc2ccc(CNC(=O)C3CNC(=O)N3)cn2)c1` (stereo not drawn), with 0.577%. Regarding `Cc1ccc(CN(C)C(=O)CN2CCc3ccccc3C2)o1`, the cytotoxicity at 10 µM was -6.9%. In the case of `COc1ncnc(N(C)C)c1NC(=O)c1cscc1C`, the cytotoxicity at 10 µM was -1.7%. As for `FC(F)(F)Sc1ccccc1NCc1nc(C2CC2)no1`, the cytotoxicity at 10 µM came to 0.858%. In the case of `Cc1ccc(N2CCCC(N(C)c3nn4cc(C)nc4s3)C2)nn1` (stereo not drawn), the cytotoxicity at 10 µM worked out at 8.45%.

`CNS(=O)(=O)c1ccccc1N1CCN(C(=O)C(C)C)CC1`: the cytotoxicity at 10 µM was 4%. As for `Cc1nn(C)c(N(C)C)c1CNCc1cccc(Br)c1`, the cytotoxicity at 10 µM was -7.98%. For `CCOCCNC(=O)Nc1cccc(-c2nccn2C)c1`, the cytotoxicity at 10 µM is -3.26%. With `CC(=O)N1CCN(C(=O)C(C)OCC(F)(F)F)CC1` (stereo not drawn) the figure was -10.8%. On to `Cc1cccc(C(=O)N2CCN(c3ccccc3F)CC2)n1`, for which the cytotoxicity at 10 µM was 1.83%.

`COC(=O)C(C)(C)NC(=O)C1CC(=O)N(CC(C)C)C1` (stereo not drawn): the cytotoxicity at 10 µM was -152%. For the compound `N#Cc1ncn(CCC(=O)Nc2cc(Cl)ccc2Cl)n1`, the cytotoxicity at 10 µM is -161%. Consider `Clc1cncc(N2CCCC2c2nnc3n2CCCCC3)n1` (stereo not drawn), for which the cytotoxicity at 10 µM was -7.44%. Regarding `CCC(NC(=O)Nc1ccc(OC)c(C)c1)c1noc(C)n1` (stereo not drawn), the cytotoxicity at 10 µM is -12%.

As to `O=C(Nc1cc(C2CCOCC2)[nH]n1)c1cscn1`, the cytotoxicity at 10 µM is -7.84%. Take `CN(C(=O)CCOc1ccccc1)C1CCN(CC2CCOC2)CC1` (stereo not drawn): the cytotoxicity at 10 µM was -7.7%. For the compound `c1cnc(N2CCC(NCc3cnc(C4CCC4)s3)CC2)nc1`, the cytotoxicity at 10 µM was found to be 4.24%.

For the compound `Cc1cc2c(cc1C)C(NC1CC1)CCCO2` (stereo not drawn), the cytotoxicity at 10 µM is 4.57%. With `CC(C)S(=O)(=O)Cc1cccc(NC(=O)c2ccc[nH]2)c1` the figure was -0.118%. Take `CC(C)c1nc(C2CCCN2c2cnc3ccccc3n2)no1` (stereo not drawn): the cytotoxicity at 10 µM is -3.13%.

Regarding `Cc1csc2ncc(-c3ccnc(N4CCC[C@@H]4CO)n3)c(=O)n12`, the cytotoxicity at 10 µM is -11.3%. Consider `CCCn1ncnc1C(C)NC(=O)C1CCN(C(=O)C2CC2)CC1` (stereo not drawn), for which the cytotoxicity at 10 µM is -147%.

On to `COc1ccccc1[C@@H]1CN(Cc2ccncc2)C[C@H]1C(=O)O`, for which the cytotoxicity at 10 µM was -4.23%. Regarding `COc1cc2c(cc1CN1CCC3(CCCN(C)C3=O)C1)OCCO2` (stereo not drawn), the cytotoxicity at 10 µM amounted to 6.33%.

With `CC(C)(CN1CCC2(CCNCC2)CC1)N1CCOCC1`, the cytotoxicity at 10 µM is -148%. With `Cc1nn(CCN2CCSCC2)cc1CNCC1CC1`, the cytotoxicity at 10 µM is -7.03%.

In the case of `CC(=O)N1CCN(C(=O)c2snnc2C)[C@H]2CS(=O)(=O)C[C@H]21`, the cytotoxicity at 10 µM is -0.145%. As for `Cc1cccc(CN2C(=O)OCC2CO)c1F` (stereo not drawn), the cytotoxicity at 10 µM is -2.13%. Regarding `Cc1c(C(=O)N2CCC(O)(CN(C)C)C2)c2cc(O)ccc2n1C` (stereo not drawn), the cytotoxicity at 10 µM is -120%. Take `O=C(NCc1csc(-c2cccs2)n1)C1NCCc2[nH]cnc21` (stereo not drawn): the cytotoxicity at 10 µM is -0.798%.

Take `Cc1cnc(N2CCCC3(CCOCC3)C2)nc1`: the cytotoxicity at 10 µM was -116%. As for `CC(C)C[C@H]1CN(c2nc3c(cc2C(N)=O)CCC3)CC[C@@]1(C)O`, the cytotoxicity at 10 µM was -4.51%. With `O=C(CC1COCCN1)N1CCCN(C2Cc3ccccc3C2)CC1` (stereo not drawn), the cytotoxicity at 10 µM was -139%. `O=C(c1scc2c1OCCO2)N1CCOC(Cc2cccc(F)c2)C1` (stereo not drawn): the cytotoxicity at 10 µM worked out at 4.78%.

As to `CCn1c(Cn2cncn2)nnc1C1CCN(Cc2ccncc2)CC1`, the cytotoxicity at 10 µM was determined as 12.3%.

Regarding `Cc1cc(F)ccc1OC1(C(=O)O)CCN(Cc2ccncc2)CC1`, the cytotoxicity at 10 µM is -8.31%. `Cc1ccc([C@@H]2CN(S(=O)(=O)C(C)C)C[C@H]2N(C)C)cc1`: the cytotoxicity at 10 µM was -0.368%. Take `NC(=O)CSc1nccc(-c2ccc3c(c2)OCO3)n1`: the cytotoxicity at 10 µM was -7.38%.

Consider `Cc1nc(C)c(CN2CCC(N(C)Cc3nnc(C4CC4)o3)C2)s1` (stereo not drawn), for which the cytotoxicity at 10 µM is -4.18%.

Take `Cc1nc(C(C)C)sc1C(=O)NCCn1nc2ccccn2c1=O`: the cytotoxicity at 10 µM is -12%.

`NC(=O)C1CN(C(=O)Nc2ccc(SC(F)(F)F)cc2)CCO1` (stereo not drawn): the cytotoxicity at 10 µM is -12.9%. In the case of `COc1c(C2CCCN2Cc2nc(-c3ccco3)no2)c(C)nn1C` (stereo not drawn), the cytotoxicity at 10 µM was -10.2%. `COc1ccnc(N2CCN(C(=O)c3ccn(C)c(=O)c3)CC2)n1`: the cytotoxicity at 10 µM was -13.7%. Regarding `COc1c(CNCc2cccc(Cn3cncn3)c2)c(C)nn1C`, the cytotoxicity at 10 µM was -11.2%. For the compound `Cc1nn(CC(C)C)c(N(C)C)c1CNCc1ccccc1CO`, the cytotoxicity at 10 µM was -15.2%. In the case of `Cc1nn(C)c(N(C)C)c1CNCCS(C)(=O)=O`, the cytotoxicity at 10 µM was -17.4%.

Regarding `CS(=O)(=O)c1ccc(CNC(=O)Nc2cn[nH]c2)cc1`, the cytotoxicity at 10 µM was -1.88%.

In the case of `CN(Cc1ccc(F)cc1)C(=O)NCc1nnc2n1CCC2`, the cytotoxicity at 10 µM was -17.8%. For the compound `COc1ccc(-c2cnc(CN3CCCC3Cn3cccn3)o2)cc1` (stereo not drawn), the cytotoxicity at 10 µM was -5.71%. Then `CC(C)c1noc(CCC(=O)NCC2CCC(C(N)=O)CC2)n1` (stereo not drawn), with -31.6%. With `CCS(=O)(=O)c1ccccc1C(=O)N1CCCC(n2cccn2)C1` (stereo not drawn), the cytotoxicity at 10 µM was -29.9%. `CCc1nc(C2CCCN2C(=O)c2ccc3c(c2)[nH]c(=O)n3C)no1` (stereo not drawn): the cytotoxicity at 10 µM stood at 1.04%. With `Cc1cc(C)n(CC2CN(c3ncnc4[nH]ccc34)CCO2)n1` (stereo not drawn), the cytotoxicity at 10 µM is -6.88%.

As to `CCCc1nc(CN2CCc3c(ncn3C3CC3)C2)cs1`, the cytotoxicity at 10 µM was -0.0225%. Regarding `CCCc1nc(C)c(C(=O)NCCN2CCCCC2)s1`, the cytotoxicity at 10 µM was -0.906%. Turning to `Cc1noc(C2CCCN(C(=O)c3ccc(F)cc3F)C2)n1` (stereo not drawn), the cytotoxicity at 10 µM turned out to be 2.01%. With `O=C(c1ccccn1)N1CCC(Nc2cccnn2)CC1`, the cytotoxicity at 10 µM is -0.121%. On to `Cc1cnn(CC2CCCCN2Cc2cc(C)on2)c1` (stereo not drawn), for which the cytotoxicity at 10 µM is -5.36%. Regarding `Cc1nn2cccnc2c1C(=O)N1CCCC(n2ccnc2)C1` (stereo not drawn), the cytotoxicity at 10 µM was -4.62%. `CCNc1cc2c(nn1)CCN(C(=O)c1ccc(CNC(C)=O)o1)C2`: the cytotoxicity at 10 µM was -10.8%. With `CC(Cn1cccn1)NC(=O)NCc1cccnc1OC1CCCC1` (stereo not drawn), the cytotoxicity at 10 µM came to 4.86%. On to `Cc1nc(C)n(CC2CCCCN2CCC(=O)Nc2cc(C)on2)n1` (stereo not drawn), for which the cytotoxicity at 10 µM was -2.86%. With `COc1ccc(CN(C)CC2CCCN2c2cccnn2)cc1F` (stereo not drawn), the cytotoxicity at 10 µM came out at 4.48%. Consider `CNC(=O)[C@@H](c1ccccc1OC)N1CCC[C@H]1C(=O)NC(C)(C)C`, for which the cytotoxicity at 10 µM is -6.67%.

As for `CCS(=O)(=O)N1CCCC2(CCCN2Cc2cccc(F)c2)C1` (stereo not drawn), the cytotoxicity at 10 µM is -141%. With `O=C(N1CCOCC1)[C@@]12CCO[C@@H]1CCN(CCN1CCCCC1)C2`, the cytotoxicity at 10 µM is -3.78%.

Consider `Cc1ccc(S(=O)(=O)NC(C)(C)CN)c(F)c1`, for which the cytotoxicity at 10 µM was -8.73%.

Take `O=C(c1ccccc1)N1CCC2(CCCN2c2ncccn2)CC1`: the cytotoxicity at 10 µM was -127%. Then `CN(C)S(=O)(=O)N1C[C@@H]2C[C@H](C(=O)Nc3ccccc3)[C@H](C1)O2`, with 5.86%; and `O=C(Nc1ccc(F)cc1)N1C[C@@H]2CC[C@H]1CN(Cc1cccnc1)C2`, with -13.4%.
